Assay results published in ChEMBL document CHEMBL5120974, “Antitubercular Activity of Novel 2-(Quinoline-4-yloxy)acetamides with Improved Drug-Like Properties” (ACS Med Chem Lett, 2022).
≈ marks a conversion by molar mass, not a printed value.

How the values were obtained:
[1] = tested on: Mycobacterium tuberculosis; test: Antitubercular activity against Mycobacterium tuberculosis H37Rv assessed as bacterial growth inhibition incubated for 7 days by resazurin assay; assay type: functional; conditions: 168 h, time 7 day
[2] = Selectivity index, ratio of CC50 for cytotoxicity against human HepG2 cells to MIC for antitubercular activity against Mycobacterium tuberculosis H37Rv; assay type: toxicity, cell-based
Method in brief: (§1)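 SI = CC₅₀/MIC, with the MIC taken against H37Rv. CC₅₀ is the concentration that cuts cell viability by 50%, from cells exposed for 72 h. Viability was read by both MTT (mitochondrial activity) and neutral red uptake (lysosomal integrity).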

HepG2 = test: Cytotoxicity against human HepG2 cells assessed as reduction in cell viability incubated for 72 hrs by MTT assay; assay type: functional
Method in brief: (§2)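 HepG2 and Vero cells were exposed to compound for 72 h, with viability read by MTT (mitochondrial activity) and neutral red uptake (lysosomal integrity). CC₅₀ is the concentration reducing cell viability by 50%.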

[3] = Selectivity index, ratio of CC50 for cytotoxicity against African green monkey Vero cells to MIC for antitubercular activity against Mycobacterium tuberculosis H37Rv; assay type: toxicity, cell-based; method in brief: as §1
[4] = Cytotoxicity against African green monkey Vero cells assessed as reduction in cell viability incubated for 72 hrs by MTT assay; assay type: toxicity, cell-based; conditions: chlorocebus sabaeus; method in brief: as §2
[5] = tested on: Mycobacterium tuberculosis; test: Antitubercular activity against Mycobacterium tuberculosis H37Rv infected in mouse RAW 264.7 cells assessed as reduction on bacterial colony growth at 2.5 uM incubated for 2 to 3 weeks; assay type: functional; conditions: time 2-3 weeks
Method in brief: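 Mtb growth inside macrophages (in vitro infection model) was tested with compounds at 2.5 μM; the untreated control got 0.5% DMSO vehicle. Read-out was log₁₀ CFU/well, given as mean ± standard deviation and compared with the untreated group by Dunnett post-test (P < 0.05).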

[6] = Plasma concentration in mouse plasma at 121.6 mg/kg,po measured after 24 hrs by HPLC analysis; assay type: ADME, organism-based
Method in brief: (§3)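 Mouse pharmacokinetics after a single intravenous dose of 25 mg/kg (61.6 μmol/kg) or an oral dose of 121.6 mg/kg (300 μmol/kg). Plasma drug concentrations were quantified over time, including a 24 h sample after oral dosing. Oral bioavailability was estimated by comparing the two routes.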

[7] = Cmax in mouse plasma at 121.6 mg/kg,po by HPLC analysis; assay type: ADME, organism-based; design: dose 121.6 mg/kg, route po; method in brief: as §3
[8] = Inter-compartmental clearance in mouse plasma at 25 mg/kg,iv by HPLC analysis; assay type: ADME, organism-based; conditions: in vivo; method in brief: as §3
[9] = Oral bioavailability in mouse plasma at 121.6 mg/kg by HPLC analysis; assay type: ADME, organism-based; method in brief: as §3
[10] = Chemical stability of the compound in pH 7.4 PBS assessed as remaining product at 10 uM incubated for 24 hrs by HPLC-MS/MS analysis; assay type: physicochemical; conditions: PBS pH 7.4, pH 7.4, read-out: Stability
Method in brief: (§4)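 Compound incubated 24 h at 37 °C in 0.1 M HCl (pH 1.2), PBS (pH 7.4) or 0.1 M NH₄HCO₃ (pH 9.1). Result is reported as percentage of compound remaining after incubation.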

[11] = Chemical stability of the compound in pH 9.1 NH4HCO3 assessed as remaining product at 10 uM incubated for 24 hrs by HPLC-MS/MS analysis; assay type: physicochemical; conditions: NH4HCO3 pH 9.1, pH 9.1, read-out: Stability; method in brief: as §4
[12] = Metabolic stability in rat liver microsomes assessed as half life measured upto 30 min by HPLC-MS/MS analysis; assay type: ADME, Microsome
[13] = Apparent oral volume of distribution in mouse plasma at 121.6 mg/kg,po by HPLC analysis; assay type: ADME, organism-based; method in brief: as §3
[14] = Terminal half life in mouse plasma at 25 mg/kg,iv by HPLC analysis; assay type: ADME, organism-based; conditions: read-out: beta t1/2; method in brief: as §3
[15] = Metabolic stability in rat liver microsomes assessed as intrinsic clearance measured upto 30 min by HPLC-MS/MS analysis; assay type: ADME, Microsome; conditions: read-out: CLH
[16] = Permeability of the compound at 10 uM measured after 5 hrs by PAMPA based HPLC-MS/MS analysis; assay type: ADME; conditions: read-out: permeability
[17] = Clearance in mouse plasma at 121.6 mg/kg,po by HPLC analysis; assay type: ADME, organism-based; method in brief: as §3
[18] = Clearance in mouse plasma at 25 mg/kg,iv by HPLC analysis; assay type: ADME, organism-based; method in brief: as §3
[19] = Volume of distribution at steady state in mouse plasma at 121.6 mg/kg,po by HPLC analysis; assay type: ADME, organism-based; conditions: in vivo; method in brief: as §3
[20] = Solubility of the compound in HCl at pH 1.2 incubated for 4 hrs by liquid chromatography; assay type: physicochemical; conditions: HCl pH 1.2, pH 1.2
[21] = Absorption rate constant in mouse plasma at 121.6 mg/kg,po by HPLC analysis; assay type: ADME, organism-based; conditions: in vivo; method in brief: as §3
[22] = Terminal half life in mouse plasma at 121.6 mg/kg,po by HPLC analysis; assay type: ADME, organism-based; conditions: read-out: beta t1/2; method in brief: as §3
[23] = Solubility of the compound in PBS at pH 7.4 incubated for 4 hrs by liquid chromatography; assay type: physicochemical; conditions: PBS pH 7.4, pH 7.4
[24] = Apparent oral clearance in mouse plasma at 121.6 mg/kg,po by HPLC analysis; assay type: ADME, organism-based; method in brief: as §3
[25] = Chemical stability of the compound in pH 1.2 HCL assessed as remaining product at 10 uM incubated for 24 hrs by HPLC-MS/MS analysis; assay type: physicochemical; conditions: HCl pH 1.2, pH 1.2, read-out: Stability; method in brief: as §4
[26] = Volume of distribution at steady state in mouse plasma at 25 mg/kg,iv by HPLC analysis; assay type: ADME, organism-based; conditions: read-out: Vdss; method in brief: as §3

Structure (SMILES): COc1ccc2nc(C)cc(OCC(=O)Nc3ccccc3OC)c2c1
- MIC [1]: 0.44 µM (≈ 0.155 µg/mL)

Structure (SMILES): COc1ccc2nc(C)cc(OCC(=O)Nc3ccc4ccccc4c3)c2c1
- MIC [1]: 0.05 µM (≈ 0.0186 µg/mL)

Structure (SMILES): CCCc1ccc(NC(=O)COc2cc(C)nc3ccc(OC)cc23)cc1
- MIC [1]: 0.05 µM (≈ 0.0182 µg/mL)

Structure (SMILES): Cc1cc(OCC(=O)Nc2ccc(N3CCCCC3)cc2)c2cc(Cl)ccc2n1
- MIC [1]: 0.75 µM (≈ 0.307 µg/mL)

Structure (SMILES): COc1ccc2nc(C)cc(OCC(=O)N[C@H]3C[C@H]4C[C@@H]([C@@H]3C)C4(C)C)c2c1
- MIC [1]: 3.3 µM (≈ 1.26 µg/mL)

Structure (SMILES): Cc1cc(OCC(=O)Nc2ccc(N3CCCCC3)cc2)c2cc(Br)ccc2n1
- MIC [1]: 0.68 µM (≈ 0.309 µg/mL)

Structure (SMILES): COc1ccc2nc(C(F)(F)F)cc(OCC(=O)Nc3ccc(N4CCCCC4)cc3)c2c1
- MIC [1]: 0.17 µM (≈ 0.0781 µg/mL)

Structure (SMILES): COc1ccc2nc(C)cc(OCC(=O)Nc3ccc(N4CCSCC4)cc3)c2c1
- MIC [1]: 0.37 µM (≈ 0.157 µg/mL)

Structure (SMILES): COc1ccc2nc(C)cc(OCC(=O)NC3CCC3)c2c1
- MIC [1]: 33.3 µM (≈ 10 µg/mL)

Structure (SMILES): CCc1cc(OCC(=O)Nc2ccc(N3CCCCC3)cc2)c2cc(OC)ccc2n1
- selectivity ratio [2]: > 105
- CC50 (HepG2): > 20 µM
- selectivity ratio [3]: > 105
- CC50 at 72 h [4]: > 20 µM
- Activity [5]: 4.13 log10CFU
- MIC [1]: 0.19 µM (≈ 0.0797 µg/mL)

Structure (SMILES): COc1ccc2nc(C)cc(OCC(=O)NC3CCCCC3C)c2c1 (centres undefined)
- MIC [1]: 14.6 µM (≈ 5 µg/mL)

Structure (SMILES): COc1ccc2nc(C)cc(OCC(=O)NC3CCCCC3)c2c1
- MIC [1]: 7.6 µM (≈ 2.5 µg/mL)

Structure (SMILES): COc1ccc2nc(C)cc(OCC(=O)NCC3CCCCC3)c2c1
- MIC [1]: 7.3 µM (≈ 2.5 µg/mL)

Structure (SMILES): COc1ccc2nc(C)cc(OCC(=O)N[C@@H]3C[C@@H]4C[C@H]([C@H]3C)C4(C)C)c2c1
- MIC [1]: 26.1 µM (≈ 9.98 µg/mL)

Structure (SMILES): COc1ccc2nc(C)cc(OCC(=O)NC3CCCCCC3)c2c1
- MIC [1]: 3.7 µM (≈ 1.27 µg/mL)

Structure (SMILES): COc1ccc2nc(C)cc(OCC(=O)NC3CCCC3)c2c1
- MIC [1]: 15.9 µM (≈ 5 µg/mL)

Structure (SMILES): CCc1cc(OCC(=O)Nc2ccc(N3CCCCC3)cc2)c2cc(Br)ccc2n1
- MIC [1]: 0.34 µM (≈ 0.159 µg/mL)

Structure (SMILES): CCc1cc(OCC(=O)Nc2ccc(N3CCCCC3)cc2)c2cc(Cl)ccc2n1
- MIC [1]: 0.37 µM (≈ 0.157 µg/mL)

Structure (SMILES): COc1ccc2nc(C)cc(OCC(=O)NC3C4CC5CC(C4)CC3C5)c2c1 (centres undefined)
- MIC [1]: 6.6 µM (≈ 2.51 µg/mL)

Structure (SMILES): COc1ccc2nc(C)cc(OCC(=O)N[C@H](C)C3CCCCC3)c2c1
- MIC [1]: > 14 µM

Structure (SMILES): COc1ccc2nc(C)cc(OCC(=O)Nc3ccc(N4CCCCC4)cc3)c2c1
- concentration at 24 h [6]: 1140 ng/mL
- Cmax [7]: 8300 ng/mL
- CL [8]: 0.339 L/h/kg
- bioavailability [9]: 51%
- remaining at 24 h, 10 µM [10]: 100%
- remaining at 24 h, 10 µM [11]: 62.1%
- half-life [12]: 176 min
- Vd/F [13]: 0.46 L/kg
- selectivity ratio [2]: > 222
- CC50 (HepG2): > 20 µM
- half-life [14]: 136 min
- CLint scaled [15]: 7.5 mL/min/kg
- Papp at 5 h, 10 µM [16]: 4.5 ×10⁻⁶ cm/s
- CL/F [17]: 1.92 mL/min/kg
- clearance [18]: 1.47 mL/min/kg
- Vdss [19]: 0.234 L/kg
- solubility at 4 h [20]: > 2500 µM
- Ka [21]: 3.01 h⁻¹
- selectivity ratio [3]: > 222
- half-life [22]: 103 min
- solubility at 4 h [23]: 31.4 µM (≈ 12.7 µg/mL)
- CL/F [24]: 3.77 mL/min/kg
- remaining at 24 h, 10 µM [25]: 58.3%
- CC50 at 72 h [4]: > 20 µM
- Vd [26]: 0.304 L/kg
- Activity [5]: 4.13 log10CFU
- MIC [1]: 0.09 µM (≈ 0.0365 µg/mL)

Structure (SMILES): O=C(COc1cc(C(F)(F)F)nc2ccc(Br)cc12)Nc1ccc(N2CCCCC2)cc1
- MIC [1]: 78.7 µM (≈ 40 µg/mL)

Structure (SMILES): COc1ccc2nc(C)cc(OCC(=O)Nc3ccc(N4CCOCC4)cc3)c2c1
- MIC [1]: 3.1 µM (≈ 1.26 µg/mL)

Structure (SMILES): O=C(COc1cc(C(F)(F)F)nc2ccc(Cl)cc12)Nc1ccc(N2CCCCC2)cc1
- MIC [1]: 86.2 µM (≈ 40 µg/mL)

Structure (SMILES): COc1ccc2nc(C)cc(OCC(=O)N[C@@H](C)C3CCCCC3)c2c1
- MIC [1]: > 14 µM

Structure (SMILES): COc1ccc2nc(C)cc(OCC(=O)NC3CCC(C)CC3)c2c1 (centres undefined)
- MIC [1]: 7.3 µM (≈ 2.5 µg/mL)

Structure (SMILES): NNC(=O)c1ccncc1 [ISONIAZID]
- MIC [1]: 2.3 µM (≈ 0.315 µg/mL)

Structure (SMILES): CO[C@H]1/C=C/O[C@@]2(C)Oc3c(C)c(O)c4c(O)c(c(/C=N/N5CCN(C)CC5)c(O)c4c3C2=O)NC(=O)/C(C)=C\C=C\[C@H](C)[C@H](O)[C@@H](C)[C@@H](O)[C@@H](C)[C@H](OC(C)=O)[C@@H]1C [RIFAMPIN]
- MIC [1]: 0.05 µM (≈ 0.0411 µg/mL)
